Only some compounds are listed: those with a hit (about 1.3% of all), similar ones and a draw of the others.
NR2E3 ag-1: human photoreceptor-specific nuclear receptor agonism. Q9Y5X4. CHO-S Gal4-NCOR/VP16-NR2E3 two-hybrid, luciferase. inhibition of corepressor binding, % at 3.98 µM. hit rate 0.35% among 360,000. AID 602229;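 active = inhibition above the mean of all tested compounds plus 3 SD, cut at about 70% in these data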;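 also: 0% = DMSO with NR2E3 transfected cells and 100% = cells lacking NR2E3 construct; higher means lower luciferase signal from less NR2E3 corepressor binding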
PGE2 EP2 inh: blocks the human prostaglandin E2 receptor EP2; P43116; C6 glioma cells expressing human EP2, cAMP TR-FRET; cells stimulated with saturating PGE2; inhibition, % at 25 µM; hit rate 0.52% among 260,000;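 active = percent inhibition above 40 after rounding to a whole number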;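 also: rat C6 glioma host cells with rolipram phosphodiesterase inhibitor present; the protocol text gives 20 µM as final concentration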
JMJD2C inh: blocks human GASC-1 demethylase activity. Q9H3R0. GST-JMJD2C(1-420) H3K9me3 demethylation, DELFIA europium. inhibition, % at 2.35 µM. hit rate 0.069% among 330,000. AID 2099;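 active = more than half of a compound's replicate wells show inhibition beyond 50%, single wells judged on their own value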;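 also: signal counts dimethyl H3K9 product captured on neutravidin plate; 0% = median of DMSO wells and 100% = 0.3 times that DMSO median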
NR2E3 ag-2: agonists of human nuclear receptor NR2E3; Q9Y5X4; GST-NR2E3/biotin-RetCOR TR-FRET, 1536-well; inhibition of corepressor binding, % at 4.78 µM; hit rate 0.12% among 320,000; AID 2300;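 active = percent inhibition above the cutoff of mean plus 3 SD of all tested compounds, set per screening campaign, cut at about 20% in these data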;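 also: 0% = DMSO wells and 100% = biotin wells as full block of FRET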
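system = GST-tagged NR2E3 plus biotinylated RetCOR corepressor | input = 1.35 nM GST-NR2E3 | also added = 7 nM biotin-RetCOR | schedule = 5 h incubation at 4 °C | measured by = TR-FRET with europium anti-GST and streptavidin-D2, 340 nm excitation | read-out = percent loss of FRET ratio relative to control wells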
EP2 mod: modulators of human EP2 prostaglandin E2 receptor | P43116 | EP2-expressing cells, cAMP HTRF FRET, PGE2 co-stimulation | induction, % at 25 µM | hit rate 0.83% among 260,000 | AID 940;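 active = compounds whose cAMP rise, as percent of the full-agonist control response, exceeds 60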;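 also: rat C6 glioma line stably carrying human EP2 under a CMV promoter; the protocol text gives 20 µM as final concentration; 100% = response of wells given 1 µM PGE2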
Furin inh: inhibitors of human furin | P09958 | purified furin, fluorogenic substrate cleavage | inhibition, % at 20 µM or 30 µM | hit rate 0.061% among 220,000; in the data active = inhibition above about 25%
Target sequence (P09958 108-714 limits assumed): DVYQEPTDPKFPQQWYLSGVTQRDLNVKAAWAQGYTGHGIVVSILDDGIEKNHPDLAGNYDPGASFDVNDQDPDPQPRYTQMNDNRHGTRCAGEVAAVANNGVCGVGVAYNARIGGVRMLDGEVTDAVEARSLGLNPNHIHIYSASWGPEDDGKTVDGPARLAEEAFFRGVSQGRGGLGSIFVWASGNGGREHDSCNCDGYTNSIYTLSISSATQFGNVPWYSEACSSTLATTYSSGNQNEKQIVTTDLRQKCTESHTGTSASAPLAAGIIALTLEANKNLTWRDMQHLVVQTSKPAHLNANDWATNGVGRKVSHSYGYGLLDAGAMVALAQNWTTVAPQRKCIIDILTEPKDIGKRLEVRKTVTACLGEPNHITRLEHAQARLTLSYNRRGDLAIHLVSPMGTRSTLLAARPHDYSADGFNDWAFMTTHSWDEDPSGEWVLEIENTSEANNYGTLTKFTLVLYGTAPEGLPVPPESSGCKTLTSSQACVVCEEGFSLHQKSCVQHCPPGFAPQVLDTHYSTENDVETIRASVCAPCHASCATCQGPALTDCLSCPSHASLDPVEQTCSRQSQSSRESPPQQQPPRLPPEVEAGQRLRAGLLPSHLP
The depositor's hits bear a star; ! = a repeat was not active.

What do the screens show for `Cc1nn(C(C)CC(=O)NCc2noc(-c3ccccc3)n2)c(C)c1C` (stereo unspecified)?
PGE2 EP2 inh: 6; EP2 mod: 8

Results for Cc1cc(=O)cc(C)n1-c1ccc(Br)cc1 ?
NR2E3 ag-1: -7; PGE2 EP2 inh: 5; JMJD2C inh: 3; NR2E3 ag-2: 4; EP2 mod: 23; Furin inh: -29

What do the screens show for `COc1ccc(/C=C2\Sc3ccc(C(=O)N4CCCC4)cc3N(C)C2=O)cc1OC`?
NR2E3 ag-1: 11; JMJD2C inh: 53*; NR2E3 ag-2: -2

What do the screens show for `COc1nccnc1NS(=O)(=O)c1ccc(NC(=S)NC(=O)/C=C/c2ccc(F)cc2)cc1`?
NR2E3 ag-1: 1; PGE2 EP2 inh: 66*; JMJD2C inh: 2; NR2E3 ag-2: 1; EP2 mod: -64; Furin inh: -16

How did COCCn1c(=NC(=O)C2COc3ccccc3O2)sc2cc(S(N)(=O)=O)ccc21 (stereo unspecified) do in these assays?
NR2E3 ag-1: -3; PGE2 EP2 inh: 58*; JMJD2C inh: -4; NR2E3 ag-2: -4; EP2 mod: -51; Furin inh: -18

How did O=C(NC1CCN(Cc2ccccc2)CC1)c1ccccc1OCc1ccccc1 do in these assays?
NR2E3 ag-1: -34; JMJD2C inh: -24; NR2E3 ag-2: 0

How did C[C@H](CO)N1C[C@H](C)[C@@H](CN(C)Cc2ccc3c(c2)OCO3)Oc2ccc(NC(=O)Cn3cnnn3)cc2C1=O do in these assays?
NR2E3 ag-1: 17; JMJD2C inh: 61*

What do the screens show for `Cc1ccc(OCC(=O)N2CCc3ccccc3C2)cc1`?
NR2E3 ag-1: -24; JMJD2C inh: 10; NR2E3 ag-2: 5

How did CN(C)c1nc(SCc2ccc(Cl)cc2)nc2c1CCCC2 do in these assays?
NR2E3 ag-1: -15; PGE2 EP2 inh: 3; JMJD2C inh: -1; NR2E3 ag-2: -3; EP2 mod: 62*; Furin inh: -28

What do the screens show for `COc1cc(NS(=O)(=O)c2ccc(NC(=S)NC(=O)c3ccc(F)cc3)cc2)nc(OC)n1`?
NR2E3 ag-1: -40; PGE2 EP2 inh: 59*; JMJD2C inh: 0; NR2E3 ag-2: -2; EP2 mod: -128

Results for Cc1cccc(Cl)c1NC[C@H](O)CN1CCN(C)CC1 ?
PGE2 EP2 inh: 47*; EP2 mod: 13

How did CCc1ccccc1NC(=O)CSc1nnc2c3c(C)c(C)sc3ncn12 do in these assays?
PGE2 EP2 inh: 11; EP2 mod: -31

How did CCOC(=O)CC(=O)CSc1nc2c(C)c(C)ccc2cc1C do in these assays?
NR2E3 ag-1: -2; PGE2 EP2 inh: 8; JMJD2C inh: 1; NR2E3 ag-2: -2; EP2 mod: 66*!; Furin inh: -8

How did C=CCOCCN1C(=O)C2C3C=CC(C2C1=O)C1C2C(=O)N(CCOCC=C)C(=O)C2C31 (stereo unspecified) do in these assays?
NR2E3 ag-1: -19; PGE2 EP2 inh: 1; JMJD2C inh: 1; NR2E3 ag-2: 3; EP2 mod: 4; Furin inh: -14

What do the screens show for `Cc1cc2cc(C#N)c(SCC(=O)N3CCCc4ccccc43)nc2cc1C`?
PGE2 EP2 inh: 8; EP2 mod: 12

What do the screens show for `Cc1ccn2c(NC(=O)c3ccccc3)c(-c3ccccc3)nc2c1`?
NR2E3 ag-1: -8; JMJD2C inh: 35; NR2E3 ag-2: -1

Results for O=S(=O)(O)CC(O)CSc1nc2ccccc2s1 (stereo unspecified) ?
PGE2 EP2 inh: 9; EP2 mod: -22

Results for O=C1c2ccccc2C(=O)c2c(NC3CCCCC3)ccc(Nc3ccc(S(=O)(=O)O)cc3)c21 ?
PGE2 EP2 inh: 71*; EP2 mod: -15

What do the screens show for `COc1ccc(NS(=O)(=O)c2cccc(NC(=O)c3ccc(S(=O)(=O)N4CCCCCC4)cc3)c2)cc1`?
NR2E3 ag-1: 83*; PGE2 EP2 inh: 4; JMJD2C inh: -8; NR2E3 ag-2: 2; EP2 mod: -1; Furin inh: -17

What do the screens show for `Cc1cc(NC(=O)COc2cccc3cccnc23)no1`?
PGE2 EP2 inh: 9; JMJD2C inh: 14; EP2 mod: 7; Furin inh: -19

Results for CCCCSC1=N/C(=C/c2ccsc2)C(=O)N1c1ccccc1 ?
NR2E3 ag-1: -9; PGE2 EP2 inh: 11; JMJD2C inh: 15; NR2E3 ag-2: 3; EP2 mod: 47; Furin inh: -19

Results for Cc1nn(CCC(=O)N[C@H](C)Cn2nnc3ccccc32)c(C)c1C ?
PGE2 EP2 inh: 8; EP2 mod: 5

How did Brc1cc2c(cc1/C=N/Nc1nc3ccccc3s1)OCO2 do in these assays?
NR2E3 ag-1: -71; PGE2 EP2 inh: 41*; JMJD2C inh: 2; NR2E3 ag-2: 3; EP2 mod: -28; Furin inh: -25

What do the screens show for `N[C@@H](CSC1(c2ccc(Cl)cc2)c2ccccc2-c2ccccc21)C(=O)O`?
PGE2 EP2 inh: 44*; EP2 mod: 5

How did Cc1cccc(Nc2nc(N)c([N+](=O)[O-])c(NCc3ccccc3)n2)c1 do in these assays?
NR2E3 ag-1: -14; PGE2 EP2 inh: 11; JMJD2C inh: 4; NR2E3 ag-2: 1; EP2 mod: 76*; Furin inh: -7

Results for COCCCNC(=O)/C(C#N)=C1\N=C(NC(=O)c2cccs2)c2ccccc21 ?
NR2E3 ag-1: -21; PGE2 EP2 inh: 9; NR2E3 ag-2: -3; EP2 mod: -10; Furin inh: -16

How did CC1CCc2c(c3ccccc3n2C(=O)CCl)C1 (stereo unspecified) do in these assays?
NR2E3 ag-1: 5; JMJD2C inh: 2; NR2E3 ag-2: 4

How did O=C(Nc1ccc(NC(=O)C2CC2)nc1)c1ccccn1 do in these assays?
NR2E3 ag-1: -112; PGE2 EP2 inh: 41*; JMJD2C inh: -2; NR2E3 ag-2: 4; EP2 mod: -1; Furin inh: -15

What do the screens show for `COC(=O)c1sc2nc3c(c(-c4cccs4)c2c1N)CCCC3`?
NR2E3 ag-1: 7; PGE2 EP2 inh: 10; JMJD2C inh: 4; NR2E3 ag-2: -2; EP2 mod: 64*; Furin inh: -15

How did Cc1ccc2[nH]c(CCN(C)C)c(CSCc3c(CCN(C)C)[nH]c4ccc(C)cc34)c2c1 do in these assays?
PGE2 EP2 inh: 127*; EP2 mod: -155

What do the screens show for `COC(=O)[C@H]1[C@@H]2C[C@H]3c4[nH]c5ccccc5c4CCN3C[C@H]2CC[C@@H]1OS(=O)(=O)O`?
PGE2 EP2 inh: 48*; EP2 mod: 10

What do the screens show for `O=c1/c(=C/c2ccc(O)c([N+](=O)[O-])c2)sc2nc3ccccc3n12`?
NR2E3 ag-1: -20; PGE2 EP2 inh: 13; EP2 mod: -70; Furin inh: -2
